Test results published in ChEMBL document CHEMBL1157893, “The discovery and structure-activity relationships of pyrano[3,4-b]indole based inhibitors of hepatitis C virus NS5B polymerase” (Bioorg Med Chem Lett, 2010).

What was measured:
[1] = Cytotoxicity against human HuH7 cells assessed as BrdU incorporation in to cellular DNA by counter assay; assay type: cell-based, Huh-7
Summary of the method: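 General cytotoxicity counter assay run alongside the replicon assay, read out as BrdU incorporation into cellular DNA.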

[2] = test system: Hepatitis C virus; test: Inhibition of HCV 1b BB7 NS5B Cdelta21 polymerase expressed in Escherichia coli after 120 mins; assay type: functional, Hepatitis C virus subtype 1b; details: BB7, 2 h
Summary of the method: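 RdRp assay with 24 nM NS5BdCT21-His in 20 mM HEPES pH 7.5, 5 mM MgCl₂, 1 mM DTT, 0.05 mg/ml BSA and NTPs. Enzyme preincubated with compound (3 nM–30) 15 min at room temperature, then reacted 120 min at room temperature. Radiolabeled RNA collected on filters and counted by scintillation. IC50 from sigmoidal variable-slope dose–response fit, relative to no-compound controls.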

[3] = test system: Hepatitis C virus; test: Antiviral activity against HCV 1b BB7 infected in human HuH7 cells after 3 days by ELISA; assay type: functional, organism-based, Hepacivirus hominis; details: genotype 1b BB7, Huh-7, 72 h
Summary of the method: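 HCV replicon cells; viral replication measured by ELISA against NS5A.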

[4] = Inhibition of HCV BK NS5B polymerase; design: species or system Hepatitis C virus (isolate BK)
[5] = test system: Hepatitis C virus; test: Antiviral activity against HCV 1b BB7 infected in human HuH7 cells assessed as total viral RNA level after 3 days by RT-PCR analysis; assay type: functional, Hepacivirus hominis, genotype 1b BB7, Huh-7
[6] = test system: Hepatitis C virus; test: Antiviral activity against HCV 1b BB7 infected in human HuH7 cells assessed as GAPDH RNA level after 3 days by RT-PCR analysis; assay type: functional, Hepacivirus hominis, genotype 1b BB7, Huh-7
[7] = Apparent permeability from apical to basolateral side of human Caco-2 cells; assay type: ADME, cell-based
[8] = Ratio of apparent permeability from basolateral to apical side over apical to basolateral side in human Caco-2 cells
[9] = Apparent permeability from basolateral to apical side of human Caco-2 cells; assay type: ADME, cell-based

Row | Compound | CC50 [1] [µM] | IC50 [2] [µM] | EC50 [3] [µM] | IC50 [4] [µM] | other results
1 | CCC[C@]1([C@H](NC(=O)c2ccccc2)C(=O)O)OCCc2c1[nH]c1c(C)ccc(C#N)c21 (racemic) | > 100 | 4.5 | > 100 |  | 
2 | O=C(O)CC1(CC2CCCC2)OCCc2c1[nH]c1c(Cl)ccc(Cl)c21 (stereo unspecified) |  |  |  | 9.4 | 
3 | C=CCOC(=O)N[C@H](C(=O)O)[C@@]1(CCC)OCCc2c1[nH]c1c(C)ccc(C#N)c21 (racemic) | > 100 | 5.9 | > 100 |  | 
4 | CCC(C)C1(CC(=O)O)OCCc2c1[nH]c1c(C)ccc(C#N)c21 (racemic) |  | 4.9 |  | 3.2 | 
5 | CCC[C@]1([C@H](NS(C)(=O)=O)C(=O)O)OCCc2c1[nH]c1c(C)ccc(C#N)c21 (racemic) | > 100 | 6 | > 100 |  | 
6 | CCCCC1(CC(=O)O)OCCc2c1[nH]c1c(Cl)ccc(Cl)c21 (stereo unspecified) |  |  |  | 0.76 | 
7 | CCC[C@]1([C@H](NC(=O)OC)C(=O)O)OCCc2c1[nH]c1c(C)ccc(C#N)c21 (racemic) | > 100 | 5.6 | > 100 |  | 
8 | CCC[C@]1([C@@H](NS(=O)(=O)c2ccccc2)C(=O)O)OCCc2c1[nH]c1c(C)ccc(C#N)c21 (racemic) | > 100 | 16 | > 100 |  | 
9 | CC/C=C/C1(CC(=O)O)OCCc2c1[nH]c1c(Cl)ccc(Cl)c21 (stereo unspecified) |  |  |  | 1.7 | 
10 | O=C(O)CC1(C2CCCC2)OCCc2c1[nH]c1c(Cl)ccc(Cl)c21 (stereo unspecified) |  |  |  | 3.3 | 
11 | CC[C@H](C)[C@]1(CC(=O)O)OCCc2c1[nH]c1c(C)ccc(C#N)c21 |  | 0.26 | 2.2 | 0.13 | Activity [5]: 2.1 µM; Activity [6]: >10 µM
12 | CSCC1(CC(=O)O)OCCc2c1[nH]c1c(Cl)ccc(Cl)c21 (stereo unspecified) |  |  |  | 7 | 
13 | CCCCC(=O)N[C@H](C(=O)O)[C@@]1(CCC)OCCc2c1[nH]c1c(C)ccc(C#N)c21 (racemic) | > 100 | 5 | > 100 |  | 
14 | CCCCS(=O)(=O)N[C@@H](C(=O)O)[C@@]1(CCC)OCCc2c1[nH]c1c(C)ccc(C#N)c21 (racemic) | > 100 | 22 | > 100 |  | 
15 | CCC[C@]1([C@H](NC(=O)OCc2ccccc2)C(=O)O)OCCc2c1[nH]c1c(C)ccc(C#N)c21 (racemic) | 45 | 0.72 | 35 |  | 
16 | CCCCS(=O)(=O)N[C@H](C(=O)O)[C@@]1(CCC)OCCc2c1[nH]c1c(C)ccc(C#N)c21 (racemic) | > 100 | 3.6 | > 100 |  | 
17 | CCC[C@]1([C@H](NC(=O)OC(C)C)C(=O)O)OCCc2c1[nH]c1c(C)ccc(C#N)c21 (racemic) | > 100 | 11 | > 100 |  | 
18 | CCC[C@]1([C@@H](NC(C)=O)C(=O)O)OCCc2c1[nH]c1c(C)ccc(C#N)c21 (racemic) | > 100 | 17 | > 100 |  | 
19 | CCOCC1(CC(=O)O)OCCc2c1[nH]c1c(Cl)ccc(Cl)c21 (stereo unspecified) |  |  |  | 26 | 
20 | O=C(O)CC1(C2CCC2)OCCc2c1[nH]c1c(Cl)ccc(Cl)c21 (stereo unspecified) |  |  |  | 0.35 | 
21 | CCC[C@]1(CC(=O)O)OCCc2c1[nH]c1c(C)c(OCCn3cccn3)cc(C#N)c21 |  | 0.005 | 0.88 | 0.012 | Activity [5]: 0.14 µM; Activity [6]: >90 µM
22 | O=C(O)CC1(CC2CC2)OCCc2c1[nH]c1c(Cl)ccc(Cl)c21 (stereo unspecified) |  |  |  | 1.9 | 
23 | CC(C)C1(CC(=O)O)OCCc2c1[nH]c1c(Cl)ccc(Cl)c21 (stereo unspecified) |  |  |  | 7 | 

Row | Compound | CC50 [1] [µM] | IC50 [2] [µM] | EC50 [3] [µM] | IC50 [4] [µM] | other results
24 | CCC1(CC(=O)O)OCCc2c1[nH]c1c(Cl)ccc(Cl)c21 (stereo unspecified) |  |  |  | 6.3 | 
25 | CCC(C)C1(CC(=O)O)OCCc2c1[nH]c1c(Cl)ccc(Cl)c21 (stereo unspecified) |  |  |  | 0.15 | 
26 | CCC[C@]1([C@H](NC(=O)OCC)C(=O)O)OCCc2c1[nH]c1c(C)ccc(C#N)c21 (racemic) | > 100 | 7.2 | > 100 |  | 
27 | CCCC1(CC(=O)O)OCCc2c1[nH]c1c(Cl)ccc(Cl)c21 (stereo unspecified) |  |  |  | 0.37 | 
28 | CC1(CC(=O)O)OCCc2c1[nH]c1c(Cl)ccc(Cl)c21 (stereo unspecified) |  |  |  | 27 | 
29 | Cc1ccc(C#N)c2c3c([nH]c12)[C@](CC(=O)O)(C1CCC1)OCC3 |  | 1.1 | 29.7 | 0.4 | 
30 | COCC1(CC(=O)O)OCCc2c1[nH]c1c(Cl)ccc(Cl)c21 (stereo unspecified) |  |  |  | > 30 | 
31 | CCCCC(=O)N[C@@H](C(=O)O)[C@@]1(CCC)OCCc2c1[nH]c1c(C)ccc(C#N)c21 (racemic) | > 100 | > 30 | > 100 |  | 
32 | CCC[C@]1([C@H](NS(=O)(=O)c2ccccc2)C(=O)O)OCCc2c1[nH]c1c(C)ccc(C#N)c21 (racemic) | > 100 | 4 | > 100 |  | 
33 | CCC[C@]1([C@H](NC(C)=O)C(=O)O)OCCc2c1[nH]c1c(C)ccc(C#N)c21 (racemic) | > 100 | 1.7 | > 100 |  | 
34 | COCCC1(CC(=O)O)OCCc2c1[nH]c1c(Cl)ccc(Cl)c21 (stereo unspecified) |  |  |  | > 24 | 
35 | CCC[C@]1([C@H](NC(=O)OCC(C)C)C(=O)O)OCCc2c1[nH]c1c(C)ccc(C#N)c21 (racemic) | > 100 | 9.5 | > 100 |  | 
36 | O=C(O)CC1(CCC(F)(F)F)OCCc2c1[nH]c1c(Cl)ccc(Cl)c21 (stereo unspecified) |  |  |  | 0.4 | 
37 | CC[C@H](C)[C@]1(CC(=O)O)OCCc2c1[nH]c1c(C)c(OCCn3cccn3)cc(C#N)c21 |  | 0.002 | 0.12 | 0.009 | Activity [5]: 0.02 µM; Activity [6]: >20 µM
38 | CCC[C@]1([C@H](NC(=O)OC(C)(C)C)C(=O)O)OCCc2c1[nH]c1c(C)ccc(C#N)c21 (racemic) | > 100 | 18 | > 100 |  | 
39 | O=C(O)CC1(C2CCCCC2)OCCc2c1[nH]c1c(Cl)ccc(Cl)c21 (stereo unspecified) |  |  |  | > 30 | 
40 | O=C(O)CC1(C2CC2)OCCc2c1[nH]c1c(Cl)ccc(Cl)c21 (stereo unspecified) |  |  |  | 7.3 | 
41 | CCC[C@]1([C@@H](NS(C)(=O)=O)C(=O)O)OCCc2c1[nH]c1c(C)ccc(C#N)c21 (racemic) | > 100 | 13 | > 100 |  | 
42 | CC(C#N)C1(CC(=O)O)OCCc2c1[nH]c1c(Cl)ccc(Cl)c21 (stereo unspecified) |  |  |  | 0.3 | 
43 | CCC[C@]1([C@@H](NC(=O)c2ccccc2)C(=O)O)OCCc2c1[nH]c1c(C)ccc(C#N)c21 (racemic) | > 100 | > 30 | > 100 |  | 
44 | CCC[C@]1(CC(=O)O)OCCc2c1[nH]c1c(C)ccc(C#N)c21 | > 100 | 0.4 | 13.1 | 0.3 | Papp A→B [7]: 24 ×10⁻⁶ cm/s; efflux ratio [8]: 0.09; Papp B→A [9]: 2.2 ×10⁻⁶ cm/s; Activity [5]: 4.8 µM; Activity [6]: >160 µM
45 | CCC[C@]1(C(=O)O)OCCc2c1[nH]c1c(C)ccc(C#N)c21 |  |  |  | 0.7 | Papp A→B [7]: 3.2 ×10⁻⁶ cm/s; efflux ratio [8]: 7.5; Papp B→A [9]: 24.2 ×10⁻⁶ cm/s; Activity [5]: 12 µM; Activity [6]: >30 µM
